Calls of active or inactive are those of the source. The rule behind the calls is not given here.

The values that follow come from ChEMBL document CHEMBL4118256, “Second Generation of Mannich Base-Type Derivatives with in Vivo Activity against Trypanosoma cruzi” (J Med Chem, 2018).

In data set [1] the test system is Trypanosoma cruzi. The experiment in a line: Antitrypanosomal activity against Trypanosoma cruzi MHOM/Pe/2011/Arequipa DTU 5 trypamastigotes infected in Balb/c mouse assessed as reduction in parasitaemia reactivation in adipose tissue at 100 mg/kg, po pretreated once daily for 5 consecutive days starting from day 10 post infection followed by cyclophosphamide-induced immunosuppression on day 100 post infection every 4 days for a maximum of 3 doses measured on day 127 post infection by PCR method. The class given is functional. Further details: scale not given: the % may be the effect or the level left. To be noted: pooled result: one value given for 9 cell lines, strains, targets or settings. The essentials: (§1)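 Necropsy on day 127 pi after oral treatment and cyclophosphamide immunosuppression. Tissue DNA was amplified by PCR targeting the ~300 bp T. cruzi SOD gene, 200 nM each primer, 30 cycles with 55.5 °C annealing. Products run on 2 % agarose; positive organs counted out of six mice.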

The subject of data set [2] is Mus musculus. The data set can be described thus: Nephrotoxicity in Balb/c mouse infected with Trypanosoma cruzi MHOM/Pe/2011/Arequipa DTU 5 trypamastigotes assessed as change in uric acid level in serum at […], po once daily for 5 consecutive days starting from day 10 post infection measured on day 127 post infection by biochemical analysis relative to control. The class given is toxicity, organism-based. As to conditions: in vivo.

The subject of data set [3] is Mus musculus. The experiment in a line: Hepatotoxicity in Balb/c mouse infected with Trypanosoma cruzi MHOM/Pe/2011/Arequipa DTU 5 trypamastigotes assessed as decrease in ratio of serum AST to GOT level at […], po once daily for 5 consecutive days starting from day 75 post infection measured on day 81 post infection by biochemical analysis relative to control. The class given is toxicity, organism-based. More on the design: scale not given: the % may be the effect or the level left. As to conditions: in vivo.

Data set [4] deals with Trypanosoma cruzi. The data set can be described thus: Antitrypanosomal activity against Trypanosoma cruzi MHOM/Pe/2011/Arequipa DTU 5 trypamastigotes infected in Balb/c mouse assessed as reduction in parasitaemia reactivation in lung tissue at 100 mg/kg, po pretreated once daily for 5 consecutive days starting from day 75 post infection followed by cyclophosphamide-induced immunosuppression on day 100 post infection every 4 days for a maximum of 3 doses measured on day 127 post infection by PCR method. The class given is functional. Further details: scale not given: the % may be the effect or the level left. The essentials: as §1

In data set [5] the test system is Trypanosoma cruzi. The data set can be described thus: Antitrypanosomal activity against Trypanosoma cruzi MHOM/Pe/2011/Arequipa DTU 5 epimastigotes assessed as effect on parasite glycolytic pathway by measuring D-lactate excretion at IC25 after 72 hrs by 1H NMR method. The format is functional, organism-based. The essentials:
(§2)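 Arequipa epimastigotes exposed at IC25 for 72 h alongside an untreated control. Excreted catabolites were analysed by 1H NMR, and each peak is reported as % variation versus the control. Three separate determinations.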

Data set [6] deals with Mus musculus. The data set can be described thus: Nephrotoxicity in Balb/c mouse infected with Trypanosoma cruzi MHOM/Pe/2011/Arequipa DTU 5 trypamastigotes assessed as change in urea level in serum at […], po once daily for 5 consecutive days starting from day 75 post infection measured on day 127 post infection by biochemical analysis relative to control. The format is toxicity, organism-based. As to conditions: in vivo.

In data set [7] the test system is Trypanosoma cruzi. The experiment in a line: Antitrypanosomal activity against Trypanosoma cruzi MHOM/Pe/2011/Arequipa DTU 5 trypamastigotes infected in Balb/c mouse assessed as reduction in parasitaemia reactivation in stomach tissue at 100 mg/kg, po pretreated once daily for 5 consecutive days starting from day 75 post infection followed by cyclophosphamide-induced immunosuppression on day 100 post infection every 4 days for a maximum of 3 doses measured on day 127 post infection by PCR method. More on the design: scale not given: the % may be the effect or the level left. The class given is functional.

Data set [8] deals with Trypanosoma cruzi. The data set can be described thus: Antitrypanosomal activity against Trypanosoma cruzi MHOM/Pe/2011/Arequipa DTU 5 epimastigotes assessed as effect on parasite glycolytic pathway by measuring ethanol excretion at IC25 after 72 hrs by 1H NMR method. The format is functional, organism-based. Put shortly:
as §2

Data set [9] has as its system Mus musculus. The experiment in a line: Hepatotoxicity in Balb/c mouse infected with Trypanosoma cruzi MHOM/Pe/2011/Arequipa DTU 5 trypamastigotes assessed as decrease in ratio of serum ALT to GPT level at […], po once daily for 5 consecutive days starting from day 10 post infection measured on day 16 post infection by biochemical analysis relative to control. The format is toxicity, organism-based. Further details: scale not given: the % may be the effect or the level left. As to conditions: in vivo.

Data set [10] deals with Mus musculus. The data set can be described thus: Hepatotoxicity in Balb/c mouse infected with Trypanosoma cruzi MHOM/Pe/2011/Arequipa DTU 5 trypamastigotes assessed as increase in ratio of serum AST to GOT level at […], po once daily for 5 consecutive days starting from day 10 post infection measured on day 127 post infection by biochemical analysis relative to control. As to conditions: in vivo. The format is toxicity, organism-based.

Data set [11] relates to Mus musculus. The data set can be described thus: Nephrotoxicity in Balb/c mouse infected with Trypanosoma cruzi MHOM/Pe/2011/Arequipa DTU 5 trypamastigotes assessed as decrease in urea level in serum at […], po once daily for 5 consecutive days starting from day 75 post infection measured on day 127 post infection by biochemical analysis relative to control. The class given is toxicity, organism-based. More on the design: scale not given: the % may be the effect or the level left. As to conditions: in vivo.

Data set [12] deals with Mus musculus. The data set can be described thus: Cardiotoxicity in Balb/c mouse infected with Trypanosoma cruzi MHOM/Pe/2011/Arequipa DTU 5 trypamastigotes assessed as change in serum LDH level at 100 mg/kg, po once daily for 5 consecutive days starting from day 10 post infection measured on day 16 post infection by biochemical analysis relative to control. The class given is toxicity, organism-based. To be noted: in vivo.

In data set [13] the test system is Mus musculus. The data set can be described thus: Hepatotoxicity in Balb/c mouse infected with Trypanosoma cruzi MHOM/Pe/2011/Arequipa DTU 5 trypamastigotes assessed as increase in ratio of serum ALT to GPT level at 20 mg/kg, po once daily for 5 consecutive days starting from day 75 post infection measured on day 81 post infection by biochemical analysis relative to control. The class given is toxicity, organism-based. To be noted: in vivo.

Data set [14] has as its system Trypanosoma cruzi. The experiment in a line: Antitrypanosomal activity against Trypanosoma cruzi MHOM/Pe/2011/Arequipa DTU 5 trypamastigotes infected in Balb/c mouse assessed as reduction in Ig-G level in serum at 20 mg/kg, po once daily for 5 consecutive days starting from day 10 post infection measured on day 100 post infection by ELISA. The format is functional, organism-based. The essentials:
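Female BALB/c mice (8-10 weeks, 20-25 g), six per group, infected i.p. with 5 x 10^5 Arequipa bloodstream trypomastigotes. Compound was given orally once daily for 5 days from day 10 or day 75 pi, at 20 mg·kg-1 per day in 5 % DMSO/0.5 % HPMC. Anti-T. cruzi IgG in serum was measured by ELISA with Fe-SOD antigen, read as OD 490 nm.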

For data set [15], the system named is Mus musculus. The experiment in a line: Hepatotoxicity in Balb/c mouse infected with Trypanosoma cruzi MHOM/Pe/2011/Arequipa DTU 5 trypamastigotes assessed as increase in ratio of serum AST to GOT level at 20 mg/kg, po once daily for 5 consecutive days starting from day 75 post infection measured on day 81 post infection by biochemical analysis relative to control. The format is toxicity, organism-based. To be noted: in vivo.

Data set [16] has as its system Mus musculus. The data set can be described thus: Toxicity in Balb/c mouse assessed as reduction in body mass at 20 mg/kg, po once daily for 5 consecutive days starting from day 10 post infection relative to control. The class given is organism-based. Further details: scale not given: the % may be the effect or the level left. As to conditions: in vivo.
Data set [17] deals with Mus musculus. The experiment in a line: Cardiotoxicity in Balb/c mouse infected with Trypanosoma cruzi MHOM/Pe/2011/Arequipa DTU 5 trypamastigotes assessed as change in serum LDH level at 20 mg/kg, po once daily for 5 consecutive days starting from day 10 post infection measured on day 127 post infection by biochemical analysis relative to control. The format is toxicity, organism-based. As to conditions: in vivo. Put shortly: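 Serum clinical chemistry in Arequipa-infected female BALB/c mice. Oral 20 mg·kg-1 per day for 5 days, started day 10 or day 75 pi. Samples taken at day 16 pi or day 81 pi, and on necropsy day. Markers: CK-MB and LDH (U/L), AST, ALT and alkaline phosphatase (U/L), total bilirubin. Results scored relative to infected untreated controls; uninfected reference n = 15.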

Data set [18] deals with Mus musculus. The experiment in a line: Nephrotoxicity in Balb/c mouse infected with Trypanosoma cruzi MHOM/Pe/2011/Arequipa DTU 5 trypamastigotes assessed as increase in uric acid level in serum at […], po once daily for 5 consecutive days starting from day 10 post infection measured on day 16 post infection by biochemical analysis relative to control. The format is toxicity, organism-based. To be noted: in vivo.

In the case of `COc1ccc(C(=O)CCN2CCN(c3ccc(Cl)cc3)CC2)cc1`, the Activity in the data set on Trypanosoma cruzi [1] is given as 89%; in the data set with Mus musculus [2], under 10%; in the data set with Mus musculus [3], “<= 20%”; with Trypanosoma cruzi [4], 78%; in the data set on Mus musculus [6] it was under 10%; in the data set with Trypanosoma cruzi [7] it was 78%. For the same compound, the Activity result in the data set with Mus musculus [9] was “<= 20%”. Besides, the outcome in the data set on Trypanosoma cruzi [5] and in the data set with Trypanosoma cruzi [8] was inactive.
Turning to `COc1ccc(C(=O)CCN2CCN(c3ccc([N+](=O)[O-])cc3)CC2)cc1`, the Activity entry is listed as “<= 30%” in the data set with Mus musculus [10], “<= 10%” in the data set on Mus musculus [11], under 10% in the data set with Mus musculus [2] and under 10% in the data set with Mus musculus [12]. The outcome in the data set on Trypanosoma cruzi [5] and in the data set with Trypanosoma cruzi [8] was inactive.
`O=C(Cn1ccnc1[N+](=O)[O-])NCc1ccccc1` [BENZNIDAZOLE]: the Activity result in the data set with Mus musculus [13] was “<= 20%”; in the data set on Mus musculus [15], “<= 20%”; in the data set with Mus musculus [16] it was over 10%; in the data set with Mus musculus [17] it was under 10%. In addition, the outcome in the data set on Trypanosoma cruzi [14] was Active.
Consider `COc1ccc(C(=O)CCN2CCN(c3ccc(F)cc3)CC2)cc1`, for which the Activity result is reported as “<= 10%” in the data set on Mus musculus [3], “<= 20%” with Mus musculus [18], under 10% in the data set on Mus musculus [12] and “<= 30%” with Mus musculus [9].
